The source made the active and inactive calls. The calls are words filed in the database; no cut-off is given here.

One may read the ED50 as the dose that gives a 50% effect, or the effect in half of the subjects.

The species entered for assay [1] is Rattus norvegicus. Put plainly: Half maximal decrease of dopa accumulation in striatal brain portion of reserpinized rats. The class given is functional. In outline: (§1)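 Reserpinized rats; Dopa accumulation measured after the decarboxylase inhibitor NSD 1015 (100 mg/kg), Dopa determined spectrophotometrically. Compounds in saline, given subcutaneously at four to six dose levels. A dose-response curve was built per compound and brain area (limbic, striatal). ED50 is the dose giving half-maximal decrease of Dopa, estimated graphically. SEM was below 15% of the mean at each point.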

The species entered for assay [2] is Rattus norvegicus. Put plainly: Half maximal decrease of dopa accumulation in limbic portion of reserpinized rats. The following applies: Limbic system. The class given is functional. In outline:
as §1

The species named for assay [3] is Rattus norvegicus. The experiment in a line: Reduction in accumulated dopa is indicated with Motor activity value. The class given is functional. In outline:
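Rats given reserpine (10 mg/kg ip) 6 h and α-methyl-p-tyrosine methyl ester (250 mg/kg ip) 1 h before testing. Compounds were then given sc in the neck, n = 4, at 1 or 10 mg/kg in saline; controls received saline. Photocell motility meters, one rat per cage, recorded activity for 60 min immediately after dosing, with gross behavior observed.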

The species entered for assay [4] is Rattus norvegicus. Put plainly: Half maximal decrease of dopa accumulation in striatal brain portion of reserpinized rats; I =Inactive. The class given is functional, organism-based. The procedure, abridged:
as §1

For assay [5], the species on record is Rattus norvegicus. Put plainly: Half maximal decrease of dopa accumulation in limbic portion of reserpinized rats; I =Inactive. The class given is functional, organism-based. Particulars: Limbic system. In outline:
as §1

`Br.CCCN(CCC)[C@H]1CCc2c(O)cccc2[C@H]1C`: the median effective dose (ED50) was found to be 0.8 µmol/kg in the assay listed under Rattus norvegicus [1] and 0.67 µmol/kg in the assay listed under Rattus norvegicus [2]. Also, in the assay filed under Rattus norvegicus [3], the Motor activity was found to be 52 Counts hr-1.

With `Br.CCCN(CCC)[C@H]1CCc2c(O)cccc2[C@@H]1C`, the 50% effective dose (ED50) in the assay listed under Rattus norvegicus [1] was found to be 0.725 µmol/kg; in the assay filed under Rattus norvegicus [2], 0.66 µmol/kg. The compound further displayed a Motor activity in the assay listed under Rattus norvegicus [3] of 406 Counts hr-1.

As to `CCCN(CCC)[C@H]1CCc2c(O)cccc2C1(C)C`, in the assay filed under Rattus norvegicus [3], the Motor activity entry is “inactive”. Also, the ED50 result in the assay filed under Rattus norvegicus [4] and in the assay listed under Rattus norvegicus [5] was “inactive” throughout.

The record behind these values is ChEMBL document CHEMBL1122695, “C1-Methylated 5-hydroxy-2-(dipropylamino)tetralins: central dopamine-receptor stimulating activity” (1984).
